Measured values as given in ChEMBL document CHEMBL3352082, “Pyrazole derivatives as potent inhibitors of c-Jun N-terminal kinase: synthesis and SAR studies” (Bioorg Med Chem, 2014).

How the values were obtained:
[1] = biological target: Mitogen-activated protein kinase 8 (Homo sapiens, UniProt P45983); assay: Inhibition of FLAG-tagged JNK-1 (unknown origin) transfected in African green monkey COS cells by SDS-PAGE analysis; assay type: cell-based
In short: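 COS cells transfected with FLAG-tagged JNK-1 and exposed to 0.5 M sorbitol for 30 min to activate JNK-1. FLAG-JNK immunoprecipitated with GST-ATF2 substrate, and the precipitate pretreated with compound and incubated in buffer B. Phosphorylated substrate separated by SDS–PAGE, visualized by autoradiography and quantified by Cerenkov counting through a kinase profiler service.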

Rattus norvegicus [2] = assay: Antiinflammatory activity in po dosed rat paw edema model assessed as inhibition of carrageenan-induced paw edema administered 1 hr prior to carrageenan challenge measured after 1 hr
Rattus norvegicus [3] = assay: Antiinflammatory activity in po dosed rat paw edema model assessed as inhibition of carrageenan-induced paw edema administered 1 hr prior to carrageenan challenge measured after 2 hrs
Rattus norvegicus [4] = assay: Antiinflammatory activity in po dosed rat paw edema model assessed as inhibition of carrageenan-induced paw edema administered 1 hr prior to carrageenan challenge measured after 3 hrs
Rattus norvegicus [5] = assay: Antiinflammatory activity in po dosed rat paw edema model assessed as inhibition of carrageenan-induced paw edema administered 1 hr prior to carrageenan challenge measured after 4 hrs
Rattus norvegicus [6] = assay: Antiinflammatory activity in rat paw edema model assessed as inhibition of carrageenan-induced paw edema at 50 mg/kg, po administered 1 hr post carrageenan challenge measured after 1 hr; assay type: functional; conditions: in the assay text read “1 hr prior to carrageenan challenge” for “1 hr post carrageenan challenge”
In short: (§1)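 Rats given test compounds as an oral suspension; 1 h later 1% carrageenan injected into the subplantar region of the right paw. Paw volume read by digital plethysmometer at 1, 2, 3 and 4 h. Reported as mean paw volume (mL) ± SEM with % inhibition; significance p <0.01 / p <0.05. Method after Winter et al.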

Rattus norvegicus [7] = assay: Antiinflammatory activity in rat paw edema model assessed as inhibition of carrageenan-induced paw edema at 50 mg/kg, po administered 1 hr post carrageenan challenge measured after 2 hrs; assay type: functional; conditions: in the assay text read “1 hr prior to carrageenan challenge” for “1 hr post carrageenan challenge”; in short: as §1
Rattus norvegicus [8] = assay: Antiinflammatory activity in rat paw edema model assessed as inhibition of carrageenan-induced paw edema at 50 mg/kg, po administered 1 hr post carrageenan challenge measured after 3 hrs; assay type: functional; conditions: in the assay text read “1 hr prior to carrageenan challenge” for “1 hr post carrageenan challenge”; in short: as §1
Rattus norvegicus [9] = assay: Antiinflammatory activity in rat paw edema model assessed as inhibition of carrageenan-induced paw edema at 50 mg/kg, po administered 1 hr prior to carrageenan challenge measured after 4 hrs
Rattus norvegicus [10] = assay: Antiinflammatory activity in po dosed rat paw edema model assessed as inhibition of carrageenan-induced paw edema […] measured after 1 hr; assay type: functional; in short: as §1
Rattus norvegicus [11] = assay: Antiinflammatory activity in po dosed rat paw edema model assessed as inhibition of carrageenan-induced paw edema […] measured after 2 hrs; assay type: functional; in short: as §1
Rattus norvegicus [12] = assay: Antiinflammatory activity in po dosed rat paw edema model assessed as inhibition of carrageenan-induced paw edema […] measured after 3 hrs; assay type: functional; in short: as §1
Rattus norvegicus [13] = assay: Antiinflammatory activity in po dosed rat paw edema model assessed as inhibition of carrageenan-induced paw edema […] measured after 4 hrs; assay type: functional; in short: as §1
[14] = biological target: c-Jun N-terminal kinase, JNK (Homo sapiens, UniProt P45983+P53779+P45984); assay: Inhibition of JNK (unknown origin); assay type: protein assay

Sequence of Mitogen-activated protein kinase 8 (P45983 whole entry): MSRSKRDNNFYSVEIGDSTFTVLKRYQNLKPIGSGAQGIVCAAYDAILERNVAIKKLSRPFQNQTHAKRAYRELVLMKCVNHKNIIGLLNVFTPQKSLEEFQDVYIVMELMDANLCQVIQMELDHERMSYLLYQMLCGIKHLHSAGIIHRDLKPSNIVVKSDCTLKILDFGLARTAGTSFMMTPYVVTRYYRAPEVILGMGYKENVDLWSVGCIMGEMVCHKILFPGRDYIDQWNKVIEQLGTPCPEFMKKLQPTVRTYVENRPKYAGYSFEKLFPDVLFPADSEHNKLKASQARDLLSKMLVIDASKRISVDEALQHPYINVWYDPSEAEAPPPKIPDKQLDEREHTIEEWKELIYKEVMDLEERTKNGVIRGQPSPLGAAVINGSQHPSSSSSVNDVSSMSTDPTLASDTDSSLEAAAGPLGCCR

Compound	IC50 [1] [µM]	inhibition (INH) (Rattus norvegicus [2]) [%]	inhibition (INH) (Rattus norvegicus [3]) [%]	inhibition (INH) (Rattus norvegicus [4]) [%]	inhibition (INH) (Rattus norvegicus [5]) [%]	also measured
CC(=O)c1cccc(NC(=O)c2cc(-c3ccccc3)[nH]n2)c1	6.9	41.3	56.7	74.32	56.8	–
O=C(O)Cc1ccccc1Nc1c(Cl)cccc1Cl [DICLOFENAC SODIUM]	–	–	–	–	–	inhibition in vivo at 50 mg/kg (Rattus norvegicus [6]): 23%; inhibition in vivo at 50 mg/kg (Rattus norvegicus [7]): 36%; inhibition in vivo at 50 mg/kg (Rattus norvegicus [8]): 47%; inhibition in vivo at 50 mg/kg (Rattus norvegicus [9]): 51%
O=C(NCc1ccccc1)c1cc(-c2ccccc2)[nH]n1	9.1	35.48	53.4	48.64	25.66	–
COc1ccc(NC(=O)c2cc(-c3ccccc3)[nH]n2)cc1	8.1	33.3	79.54	81.08	66.44	–
O=C(Nc1ccccn1)c1cc(-c2ccccc2)[nH]n1	8.9	33.3	79.54	81.08	64.26	–
O=C(Nc1ccc(O)cc1)c1cc(-c2ccccc2)[nH]n1	–	22.11	43.24	23.28	16.64	–
O=C(NC1CC1)c1cc(-c2ccccc2)[nH]n1	6.2	69.89	85.22	88.13	55.87	–
COc1ccc(CNC(=O)c2cc(-c3ccccc3)[nH]n2)cc1	6.1	41.93	39.77	32.43	16.46	–
O=C(Nc1cc(Cl)ccc1Cl)c1cc(-c2ccccc2)[nH]n1	6.2	31.02	40.16	45.47	18.9	–
O=C(Nc1ccc(Br)cc1)c1cc(-c2ccccc2)[nH]n1	5.9	42.16	46.31	51.4	38.22	–
O=C(Nc1ccccc1)c1cc(-c2ccccc2)[nH]n1	9.6	32.48	35.02	45.64	30.58	–
CC(NC(=O)c1cc(-c2ccccc2)[nH]n1)c1cccc2ccccc12 (configuration not stated)	–	–	–	–	–	inhibition (INH) (Rattus norvegicus [10]): 61.29%; inhibition (INH) (Rattus norvegicus [11]): 73.86%; inhibition (INH) (Rattus norvegicus [12]): 74.32%; inhibition (INH) (Rattus norvegicus [13]): 50.64%
CC(C)(C)c1cc(NC(=O)c2cc(-c3ccccc3)[nH]n2)no1	–	68.6	70.6	52.8	41.7	–
O=C(Nc1ccc([N+](=O)[O-])cc1)c1cc(-c2ccccc2)[nH]n1	9.8	89.24	94.31	92.56	68.7	–
Cc1cc(C)c(NC(=O)c2cc(-c3ccccc3)[nH]n2)c(C)c1	11.9	53.65	45.6	44.24	26.8	–
O=C(Nc1nccs1)c1cc(-c2ccccc2)[nH]n1	6.8	45.31	51.06	54.65	31.4	–
c1ccc2c(-c3ccncc3)n[nH]c2c1	–	–	–	–	–	pIC50 [14]: 5.8

The remaining molecules from weak to strong by IC50 [1], led by results:

IC50 [1] [µM]	Compound	inhibition (INH) (Rattus norvegicus [2]) [%]	inhibition (INH) (Rattus norvegicus [3]) [%]	inhibition (INH) (Rattus norvegicus [4]) [%]	inhibition (INH) (Rattus norvegicus [5]) [%]	also measured
5.8	O=C(NCc1ccc(Cl)c(Cl)c1)c1cc(-c2ccccc2)[nH]n1	45.16	44.31	27.02	10.11	–
5.8	COc1ccc(CNC(=O)c2cc(-c3ccccc3)[nH]n2)cc1OC	54.83	46.59	43.24	24.8	–
3.2	COc1ccc(-c2cc(NC(=O)c3cc(-c4ccccc4)[nH]n3)no2)cc1	68.81	72.72	90.54	71.66	–
3.1	O=C(Nc1ccc(Cl)c(F)c1)c1cc(-c2ccccc2)[nH]n1	68.81	72.7	90.54	64.22	–
2.9	O=C(Nc1ccc2[nH]c(S)nc2c1)c1cc(-c2ccccc2)[nH]n1	94.62	95.45	91.62	74.15	–
2.9	O=C(NCc1ccc(F)cc1)c1cc(-c2ccccc2)[nH]n1	67.86	70.27	75.27	54.66	–
2.8	O=C(NCc1ccco1)c1cc(-c2ccccc2)[nH]n1	73.11	81.81	91.89	66.33	–
